# Screening results as filed in PubChem BioAssay.
# Rows were chosen to be rich in hits. Some 2.4% of all compounds tested hit in one or more screens of this group.
# NPY-Y2 antag: NPY-Y2 receptor antagonists, primary screen, cell-based | 0.99% of 140,000 active | inhibition, % at 2.7 µM | NPY-Y2 expressing cells, antagonist mode | Neuropeptide Y receptor type 2 (Homo sapiens), P49146 | AID 793, 2007; in the data active = inhibition above about 17%
# Target sequence (P49146 whole entry, looked up): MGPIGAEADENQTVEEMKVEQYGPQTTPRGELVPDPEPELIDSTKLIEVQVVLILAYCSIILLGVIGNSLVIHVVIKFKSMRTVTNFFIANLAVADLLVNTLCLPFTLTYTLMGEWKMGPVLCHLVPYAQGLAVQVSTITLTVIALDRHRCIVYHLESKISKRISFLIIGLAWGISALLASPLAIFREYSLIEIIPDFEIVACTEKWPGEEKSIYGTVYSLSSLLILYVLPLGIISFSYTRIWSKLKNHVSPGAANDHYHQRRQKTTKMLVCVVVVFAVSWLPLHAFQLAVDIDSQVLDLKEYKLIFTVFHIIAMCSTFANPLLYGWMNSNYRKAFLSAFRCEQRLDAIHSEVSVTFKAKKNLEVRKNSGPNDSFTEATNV
# NPY-Y1 antag: NPY-Y1 receptor antagonists, primary screen, cell-based; Neuropeptide Y receptor type 1 (Homo sapiens), P25929; HEK293-CNG Y1 cells, membrane potential fluorescence; NPY at EC95, then isoproterenol; inhibition, % at 3.6 µM; 1% of 200,000 active; AID 1040, 2008;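 active = inhibition above the campaign mean inhibition of all tested compounds plus 3 SD, cut at about 20% in these data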
#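 Test system – HEK293 Y1/CNG channel cell line · Also added – NPY agonist 25 nM, then isoproterenol 1 µM plus Ro 20-1724 25 µM · Compound dosing – one concentration, 3.6 µM, in 0.4% DMSO · Schedule – compound incubation 1 h at room temperature, readout 45 min post-stimulation · Technique – fluorescence, membrane potential probe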
# NPY-Y1 PAM-ag: NPY-Y1 receptor potentiators or agonists, primary screen, cell-based; Neuropeptide Y receptor type 1 (Homo sapiens), P25929; 0.37% of 220,000 active; AID 1304, 2008; NPY-Y1 expressing cells, potentiator/agonist activation; activation, % at 3.6 µM; in the data active = activation above about 33%, passing the limit was not always enough;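 note: cells stimulated with NPY at EC10 then isoproterenol at EC100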
# NPY2 pot ag: NPY-Y2 potentiators or agonists, primary screen, cell-based; Neuropeptide Y receptor type 2 (Homo sapiens), P49146; cells expressing NPY-Y2, potentiator/agonist read-out; activation, % at 3.6 µM; 0.45% of 220,000 active; in the data active = activation above about 27%;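 note: cells stimulated with NPY near EC25 plus isoproterenol at EC100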
# S1P4 agonist: S1P4 receptor agonists, primary screen, cell-based; S1P4-expressing cell line, agonist reporter assay; AID 1509, 2009; 0.35% of 220,000 active; activation, % at 4.98 µM; Sphingosine 1-phosphate receptor 4 (Homo sapiens), O95977; in the data active = activation above about 11%
# S1P4 antagonist: S1P4 receptor antagonists, primary screen, cell-based | Sphingosine 1-phosphate receptor 4 (Homo sapiens), O95977 | S1P4-expressing cells, antagonist mode, reporter read-out | inhibition, % at 4.98 µM | 0.26% of 220,000 active; in the data active = inhibition above about 29%
# NPY1 antag ctr: NPY-Y1 receptor antagonists, selectivity check, counter-screen for NPY-Y2 antagonist project, cell-based | shares compounds with NPY-Y2 antag | cell-based NPY-Y1 antagonism counterscreen | inhibition, % at 3.6 µM | 19% of 710 active | AID 1256, 2008; in the data active = inhibition above about 20%;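 note: cells challenged with NPY then isoproterenol with cAMP sensed through a CNG channel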
# NPY2 antag conf: NPY-Y2 receptor antagonists, retest of hits, confirmation, HEK293-CNG cells, membrane potential fluorescence, triplicate. shares compounds with NPY-Y2 antag. HEK293 NPY-Y2 CNG channel. inhibition, % at 2.8 µM. 32% of 710 active. AID 1257, 2008;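 active = mean inhibition of triplicate wells above the hit cutoff set in the primary screen, cut at about 17% in these data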
# A number is an active result; . = inactive; / = no result shown.
SMILES,NPY-Y2 antag,NPY-Y1 antag,NPY-Y1 PAM-ag,NPY2 pot ag,S1P4 agonist,S1P4 antagonist,NPY1 antag ctr,NPY2 antag conf
Cc1nc2cc(C(=O)O)ccc2n1-c1ccccc1,.,.,.,.,.,.,/,/
Cc1ccc(S(=O)(=O)N(C)C)cc1NC(=O)Nc1c(-c2ccccc2)noc1C,/,/,.,.,.,.,/,/
CC(C)CC(=O)CC1(O)C(=O)Nc2ccccc21 (centres undefined),/,.,.,.,.,.,/,/
OC(CNCc1ccc(F)cc1)(c1ccc(F)cc1)c1ccc(F)cc1,20,.,.,.,.,.,.,.
O=c1c2ccccc2nc(SCc2ccccc2)n1CC1CCCO1 (centres undefined),/,/,.,.,.,.,/,/
Cc1ccc2oc(C(=O)NCc3ccc4c(c3)OCO4)c(C)c2c1,.,.,.,.,.,.,/,/
CN(C)Cc1ccccc1Sc1cccc2ccccc12,22.4,.,.,.,.,.,.,21.0
c1ccc2c(N3CCCCC3)nc(N3CCCCC3)nc2c1,23.1,.,.,.,.,.,.,.
CCc1nc(N(CC)CC)c2oc3ccccc3c2n1,19.1,.,.,.,.,.,.,.
COc1ccc(/C=C/C(=O)NC(C)CCc2ccccc2)cc1 (centres undefined),22,.,.,.,.,.,.,.
Nn1c(CSc2nc3ccccc3o2)nnc1CSc1nc2ccccc2o1,17,.,.,.,.,.,.,.
CCN(CC)C(C)C(=O)Nc1c2c(cc3c1CCC3)CCC2 (centres undefined),.,.,.,.,.,.,/,/
CCOC(=O)N1CCC(NC(=O)CSCc2nc(-c3cccc(OC)c3)oc2C)CC1,23.9,.,.,.,.,.,.,.
Cc1ccc(N2C(=O)CSC2c2ccc3c(c2)OCO3)cc1 (centres undefined),18.0,.,.,.,.,.,.,.
CC(C)CC(c1nnnn1Cc1ccco1)N1CCN(C2CCCC2)CC1 (centres undefined),19.4,.,.,.,.,.,.,.
Cc1cc(Nc2cccc(O)c2)c2ccccc2n1,/,.,.,.,.,.,/,/
CCOc1ccc(C(=O)NC(=S)Nc2ccc(N3CCCCC3)cc2)cc1[N+](=O)[O-],29,.,.,.,.,.,78,91
COc1ccc(-n2ncc(N(C)n3cccc3)c(Cl)c2=O)cc1,.,.,.,.,.,.,/,/
Cc1ccc(S(=O)(=O)/N=c2\sccn2C)cc1,.,.,.,.,.,.,/,/
O=C(COC(=O)c1cccc(C(F)(F)F)c1)NCc1ccc(Cl)cc1,.,.,.,.,.,.,/,/
Cc1ccc(-c2nc(=S)c3c(n2Cc2ccco2)CC(C)(C)OC3)cc1,18,.,.,.,.,.,21,.
CCC(C)N(C(=O)COC(=O)/C=C/c1ccc(O)c(OC)c1)C1CCS(=O)(=O)C1 (centres undefined),18.3,.,.,.,.,.,.,.
Cc1ccccc1/C=C/c1nc2ccccc2c(=O)n1CCc1ccccc1,22.6,.,.,.,.,.,.,29.0
Cc1ccccc1NC(=O)c1cccc2nc3ccccc3nc12,19,.,.,.,.,.,.,.
O=C(CNc1ccc2c(c1)OCO2)N/N=C\c1ccccc1Cl,40,.,.,.,.,.,.,.
CCC/C=N/NC(=O)c1[nH]c2c([N+](=O)[O-])cccc2c1C,.,.,.,.,.,.,/,/
COc1ccc(C(=O)NC(=S)Nc2ccc(NC(=O)c3ccco3)cc2)cc1[N+](=O)[O-],19,.,.,.,.,.,52,88
CC(C)c1ccc(-c2nnn(Cc3nc4ccccc4s3)n2)cc1,22.9,.,.,.,.,.,.,23.3
O=C(COc1ccc(Br)cc1CNCCCN1CCOCC1)Nc1ccccc1,.,.,.,.,.,.,/,/
